Here are results for 19 compounds from ChEMBL document CHEMBL1122220, “Synthesis and antiallergic activity of some acidic derivatives of 4H-pyrimido[2,1-b]benzazol-4-ones” (1983).

Experiment [1] deals with Rattus norvegicus. Description: Minimum effective dose (MED) intraperitoneally in passive cutaneous anaphylaxis (PCA) model for 50% inhibition in Sprague-Dawley rat. The class given is functional. The following applies: ip, read-out: MED. The procedure, abridged:
(§1)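 Rat passive cutaneous anaphylaxis in Sprague-Dawley rats. Compounds given ip as a Klucel suspension at 5, 1.25 and/or 0.31 mg/kg (some at 10, 2.5 and 0.63 mg/kg ip), six animals per dose. MED is the lowest dose giving >50% inhibition with p ≤ 0.05 (Student's t test). Where data sufficed, ID50 with 95% confidence range was derived from experiments of six animals each.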

The species entered for experiment [2] is Rattus norvegicus. Description: Minimum effective dose (MED) perorally in passive cutaneous anaphylaxis (PCA) model for 50% inhibition in Sprague-Dawley rat. The experiment is classed as functional. The following applies: po, read-out: MED. The gist of the method:
(§2)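 Sprague-Dawley rat passive cutaneous anaphylaxis with oral dosing of a Klucel suspension at 10, 5 and/or 2.5 mg/kg, six animals per dose. MED po is the lowest dose producing >50% inhibition at p ≤ 0.05 (Student's t test).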

Experiment [3] is filed under the species Rattus norvegicus. Description: Concentration of compound perorally in passive cutaneous anaphylaxis (PCA) model for 50% inhibition in Sprague-Dawley rat; IN-Ineffective. The experiment is classed as functional, organism-based. The procedure, abridged: as §2
Experiment [4] deals with Rattus norvegicus. Description: Concentration of compound intraperitoneally in passive cutaneous anaphylaxis (PCA) model for 50% inhibition in Sprague-Dawley rat. The following applies: ip, read-out: ID50 (the source's name). The experiment is classed as functional. The gist of the method:
as §1

The source made the active and inactive calls. The calls are words filed in the database; no cut-off is given here.

As to `Cn1c2ccccc2n2c(=O)cc(C(=O)Nc3nn[nH]n3)nc12`, the minimal effective dose with Rattus norvegicus [1] came to 1.25 mg/kg; in the experiment listed under Rattus norvegicus [2] it was 10 mg/kg.
The matching figures for `O=C(O)c1cnc2sc3ccccc3n2c1=O`: over 5 mg/kg and over 10 mg/kg.
The matching figures for `O=C(O)c1cnc2oc3ccccc3n2c1=O`: over 5 mg/kg and over 10 mg/kg.
The matching figures for `Cn1c2ccccc2n2c(=O)c(C(=O)Nc3nn[nH]n3)cnc12`: 0.31 mg/kg and over 10 mg/kg.
As to `O=C(Nc1nn[nH]n1)c1cnc2oc3ccccc3n2c1=O`, the minimal effective dose in the experiment with Rattus norvegicus [1] was 1.25 mg/kg; in the experiment listed under Rattus norvegicus [2], 10 mg/kg.
The matching figures for `O=C(O)c1cc(=O)n2c(n1)sc1ccccc12`: over 5 mg/kg and over 10 mg/kg.
In the case of `O=C(Nc1nn[nH]n1)c1cnc2sc3ccccc3n2c1=O`, the results for the minimal effective dose in the experiment with Rattus norvegicus [1] and in the experiment filed under Rattus norvegicus [2] were 1.25 mg/kg and over 10 mg/kg, respectively.
The matching figures for `O=C(O)c1cc(=O)n2c(n1)oc1ccccc12`: 5 mg/kg and over 10 mg/kg.
The matching figures for `Cn1c2ccccc2n2c(=O)c(-c3nnn[nH]3)cnc12`: 0.31 mg/kg and 2.5 mg/kg.
`O=C([O-])c1cc(=O)c2c(OCC(O)COc3cccc4oc(C(=O)[O-])cc(=O)c34)cccc2o1.[Na+].[Na+]` [CROMOLYN SODIUM]: the ID50 entry in the experiment filed under Rattus norvegicus [3] was “inactive”. For the same compound, in the experiment with Rattus norvegicus [4], the ED50 was determined as 2.6 mg/kg.
Consider `O=c1cc(-c2nn[nH]n2)nc2sc3ccccc3n12`, for which the minimal effective dose with Rattus norvegicus [1] was 5 mg/kg; in the experiment filed under Rattus norvegicus [2], over 10 mg/kg.
The matching figures for `O=C(Nc1nn[nH]n1)c1cc(=O)n2c(n1)oc1ccccc12`: 1.25 mg/kg and over 10 mg/kg.
The matching figures for `O=c1c(-c2nnn[nH]2)cnc2oc3ccccc3n12`: 1.25 mg/kg and 5 mg/kg.
The matching figures for `O=c1c(-c2nnn[nH]2)cnc2sc3ccccc3n12`: 1.25 mg/kg and over 10 mg/kg.
As to `O=C(Nc1nn[nH]n1)c1cc(=O)n2c(n1)sc1ccccc12`, the minimal effective dose was 1.25 mg/kg in the experiment with Rattus norvegicus [1] and over 10 mg/kg in the experiment listed under Rattus norvegicus [2].
On the same counts, the results for `Cn1c2ccccc2n2c(=O)c(C(=O)O)cnc12` are 0.63 mg/kg and over 10 mg/kg.
Take `Cn1c2ccccc2n2c(=O)cc(-c3nn[nH]n3)nc12`: the minimal effective dose in the experiment with Rattus norvegicus [1] was 5 mg/kg.
In the case of `O=c1cc(-c2nn[nH]n2)nc2oc3ccccc3n12`, the minimal effective dose in the experiment with Rattus norvegicus [1] is 1.25 mg/kg; in the experiment listed under Rattus norvegicus [2], over 10 mg/kg.
The matching figures for `Cn1c2ccccc2n2c(=O)cc(C(=O)O)nc12`: over 5 mg/kg and over 10 mg/kg.
